High-throughput results: PubChem BioAssay, several laboratories
The list is not random: actives were taken first. Their share in the collection is about 1.9%.
ABHD5-PLIN5 inh – inhibitors of human ABHD5-perilipin-5 interaction; Q00G26+Q8WTS1; Split G. princeps luciferase complementation, luminescence, 4 h; inhibition, % at 4 µM; 360,000 compounds, 0.78% hits; AID 602281;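 active = inhibition above the mean inhibition across every tested compound plus 3 SD, cut at about 22% in these data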
Rin1-Abl PPI inh – inhibitors of human Rin1-Abl protein interaction; P00519+Q13671; TR-FRET Rin1/Abl binding, biochemical; 360,000 compounds, 0.4% hits; AID 588664; inhibition, % at 7.35 µM; in the data active = inhibition above about 5%, passing the limit was not always enough
Rpn11 inh – inhibitors of human proteasome Rpn11 | O00487 | human 26S proteasome, Ub4-pepOG fluorescence polarization; 20S core pre-blocked with epoxomicin | inhibition, % at 20 µM | 360,000 compounds, 0.59% hits;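 active = inhibition at 20 µM, scaled to each plate's controls, above about 33%, limit read from the data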
Target sequence (O00487 whole entry, looked up): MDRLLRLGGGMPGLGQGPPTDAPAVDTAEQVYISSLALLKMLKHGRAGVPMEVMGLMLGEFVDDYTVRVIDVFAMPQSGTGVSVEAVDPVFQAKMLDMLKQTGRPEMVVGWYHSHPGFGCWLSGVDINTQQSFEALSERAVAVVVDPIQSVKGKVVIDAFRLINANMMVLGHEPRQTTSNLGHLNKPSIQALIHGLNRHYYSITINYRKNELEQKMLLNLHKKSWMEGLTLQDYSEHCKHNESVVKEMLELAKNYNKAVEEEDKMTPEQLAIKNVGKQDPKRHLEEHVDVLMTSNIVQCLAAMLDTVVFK
Xi reactivation – X-chromosome reactivation activator. 360,000 compounds, 0.055% hits. activation, % at 7.58 µM. XiGFP mouse fibroblasts, % GFP-positive cells imaging, 3 d; cells co-treated with 5-aza-dC sensitizer; scaled so ellipticine positive control = 100%;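 active = mean normalized replicate activation at least 10% and every replicate at or above 10%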
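Material: XiGFP fibroblasts, SV40-immortalized. Buffer or medium: DMEM plus 5-aza-dC sensitizer. Compound: single concentration per compound, delivered by pin transfer. Times: 3 days compound exposure. Controls: ellipticine 6 µM.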
NadD inh – blocks S. aureus nicotinate mononucleotide adenylyltransferase | AID 602399 | purified NadD enzyme, colorimetric absorbance read-out | inhibition, % at 20 µM | 360,000 compounds, 0.78% hits; in the data active = inhibition above about 26%
A number is an active result; ! = a repeat was not active.

How did CC(C)NC(=O)N(C)C[C@@H]1Oc2c(NC(=O)Nc3ccc4c(c3)OCO4)cccc2C(=O)N([C@@H](C)CO)C[C@@H]1C do in these assays?
Xi reactivation: inactive

What do the screens show for `CSc1ccc(/C=C/C(=O)c2ccc(NC(=O)C(C)C)cc2)cc1`?
ABHD5-PLIN5 inh: 23; Rin1-Abl PPI inh: inactive; Rpn11 inh: inactive; NadD inh: inactive

How did CC(=O)N(C)C[C@H]1Oc2ccc(N(C)C)cc2C(=O)N(C)C[C@@H]1C do in these assays?
Xi reactivation: inactive

Results for COc1cccc(C2CC(c3cccs3)=NN2C(=O)CSc2nc3c(cnn3-c3ccc(F)cc3)c(=O)[nH]2)c1OC (stereo not drawn) ?
ABHD5-PLIN5 inh: inactive; Rin1-Abl PPI inh: inactive; Rpn11 inh: inactive; NadD inh: 39

Results for CCS(=O)(=O)N1CC2(C1)[C@@H](c1ccccc1)[C@H](CO)N2C(=O)C1CCCC1 ?
Xi reactivation: inactive

What do the screens show for `Cc1noc(C)c1S(=O)(=O)N(C)C[C@H]1Oc2ccc(NC(=O)CCCCCC(=O)Nc3ccccc3N)cc2CC(=O)N([C@@H](C)CO)C[C@@H]1C`?
Xi reactivation: inactive

Results for CC(C)NC(=O)N(C)C[C@H]1Oc2c(N)cccc2C(=O)N(C)C[C@H]1C ?
Xi reactivation: inactive

How did COCc1cc(CN2CCCC(C(=O)Nc3ccc(-c4ccco4)cc3)C2)ccc1OC (stereo not drawn) do in these assays?
ABHD5-PLIN5 inh: 32; Rin1-Abl PPI inh: inactive; Rpn11 inh: inactive; Xi reactivation: inactive; NadD inh: inactive

How did O=C1CSC(c2nn(-c3ccccc3)cc2-c2cc3ccccc3oc2=O)N1Cc1ccco1 (stereo not drawn) do in these assays?
ABHD5-PLIN5 inh: 23; Rin1-Abl PPI inh: inactive; Rpn11 inh: inactive; NadD inh: inactive

Results for Cc1c(N2C(=O)/C(=C\c3ccc(N(C)C)cc3)N(C)C2=S)c(=O)n(-c2ccccc2)n1C ?
ABHD5-PLIN5 inh: 22; Rin1-Abl PPI inh: inactive; Xi reactivation: inactive; NadD inh: inactive

How did c1cc2c3c(cccc3c1)NC1(CCC3(CC1)Nc1cccc4cccc(c14)N3)N2 do in these assays?
ABHD5-PLIN5 inh: inactive; Rin1-Abl PPI inh: inactive; Rpn11 inh: inactive; Xi reactivation: inactive; NadD inh: 51

How did O=C(NC1CCCC1)N1CC(=O)N2[C@H](CO)[C@H](c3ccc(-c4ccccc4)cc3)[C@@H]2C1 do in these assays?
Xi reactivation: inactive

Results for COc1ccccc1-n1c(C)cc(/C=C2\C(=N)N3N=C(CC(=O)N4CCOCC4)SC3=NC2=O)c1C ?
ABHD5-PLIN5 inh: inactive; Rin1-Abl PPI inh: inactive; Rpn11 inh: inactive; Xi reactivation: inactive; NadD inh: inactive

Results for COc1cccc(CNc2nc3cc(-c4ccccc4)sc3c(=O)n2C)c1 ?
ABHD5-PLIN5 inh: inactive; Rin1-Abl PPI inh: inactive; Rpn11 inh: inactive; Xi reactivation: inactive; NadD inh: inactive

How did CN1CCc2c(sc(NC(=O)c3ccc(S(=O)(=O)N4CCCCCC4)cc3)c2C(N)=O)C1 do in these assays?
ABHD5-PLIN5 inh: inactive; Rin1-Abl PPI inh: inactive; Rpn11 inh: 62; NadD inh: inactive

What do the screens show for `O=C1C(Cc2ccccc2)Nc2ncnc(N3CCc4ccccc4C3)c2N1Cc1ccccc1` (stereo not drawn)?
ABHD5-PLIN5 inh: inactive; Rin1-Abl PPI inh: inactive; Rpn11 inh: inactive; NadD inh: 40

How did Cc1ccc(CN2CCNC(=O)C2CC(=O)NCCCn2nnc3ccccc32)cc1 (stereo not drawn) do in these assays?
ABHD5-PLIN5 inh: inactive; Rin1-Abl PPI inh: inactive; Rpn11 inh: inactive; Xi reactivation: inactive; NadD inh: inactive

How did Cc1ccc(S(=O)(=O)N(C)C[C@@H]2Oc3ccc(NS(=O)(=O)c4cn(C)cn4)cc3CC(=O)N([C@@H](C)CO)C[C@H]2C)cc1 do in these assays?
Xi reactivation: inactive

Results for C[C@H](NC(=O)C[C@H]1C[C@@H]2c3cc(NC(=O)NC4CCCCC4)ccc3O[C@@H]2[C@H](CO)O1)c1ccccc1 ?
Xi reactivation: inactive

What do the screens show for `C=CCc1cccc2cc(C(=O)Nc3ccc(S(=O)(=O)Nc4nnc(CC)s4)cc3)c(=O)oc12`?
ABHD5-PLIN5 inh: inactive; Rin1-Abl PPI inh: inactive; Rpn11 inh: inactive; Xi reactivation: inactive; NadD inh: 50

What do the screens show for `CNC[C@H]1Oc2ccc(N(C)C)cc2CC(=O)N(C)C[C@H]1C`?
Xi reactivation: inactive

Results for COC(=O)CSc1nc(SC)nc2c1sc1nc(-c3ccco3)c3c(c12)CC(C)(C)OC3 ?
ABHD5-PLIN5 inh: inactive; Rin1-Abl PPI inh: inactive; Rpn11 inh: inactive; NadD inh: inactive

Results for C[C@H]1CN([C@@H](C)CO)C(=O)c2cccc(NS(=O)(=O)c3cn(C)cn3)c2O[C@@H]1CN(C)Cc1ccc(C(=O)Nc2ccccc2N)cc1 ?
Xi reactivation: inactive

How did CN(C)c1ccc(C(=O)N/N=C/c2cc(Br)cc(Br)c2O)cc1 do in these assays?
ABHD5-PLIN5 inh: inactive; Rin1-Abl PPI inh: inactive; Rpn11 inh: inactive; Xi reactivation: inactive; NadD inh: 32.0

How did CCOc1ccc(-n2c(C)cc(/C=C3/C(=N)N4C(=NC3=O)SN=C4S(C)(=O)=O)c2C)cc1 do in these assays?
ABHD5-PLIN5 inh: inactive; Rin1-Abl PPI inh: inactive; Rpn11 inh: inactive; Xi reactivation: inactive; NadD inh: 33

What do the screens show for `Fc1ccc(N2N=C(c3cccs3)CC2c2ccccc2)cc1` (stereo not drawn)?
ABHD5-PLIN5 inh: inactive; Rin1-Abl PPI inh: inactive; Rpn11 inh: 63; Xi reactivation: inactive; NadD inh: inactive

How did CC1Nc2ncnc(N3CCc4ccccc4C3)c2N(Cc2ccc(Br)cc2)C1=O (stereo not drawn) do in these assays?
ABHD5-PLIN5 inh: inactive; Rin1-Abl PPI inh: inactive; Rpn11 inh: inactive; Xi reactivation: inactive; NadD inh: 45!

Results for O=C(C[C@@H]1CC[C@@H]2[C@H](COC[C@H](O)CN2S(=O)(=O)c2ccccc2)O1)N1CCOCC1 ?
Xi reactivation: inactive

What do the screens show for `Cc1ccc(S(=O)(=O)N(CC(=O)N=Nc2c(O)[nH]c3ccccc23)c2ccc(C)c(C)c2)cc1`?
ABHD5-PLIN5 inh: inactive; Rin1-Abl PPI inh: inactive; Rpn11 inh: inactive; Xi reactivation: inactive; NadD inh: 32

Results for CCOC(=O)c1c(C)[nH]c(C(=O)N/N=C/c2cc([N+](=O)[O-])ccc2O)c1C ?
ABHD5-PLIN5 inh: inactive; Rin1-Abl PPI inh: inactive; Rpn11 inh: inactive; Xi reactivation: inactive; NadD inh: 33

Results for COc1ccc(CCC(=O)NCCS(=O)(=O)N2CCN(c3ccc(OC)cc3)CC2)cc1 ?
ABHD5-PLIN5 inh: inactive; Rin1-Abl PPI inh: inactive; Rpn11 inh: inactive; Xi reactivation: inactive; NadD inh: inactive

Results for C[C@@H]1CN([C@@H](C)CO)C(=O)c2cc(NC(=O)Nc3ccc(C(F)(F)F)cc3)ccc2O[C@@H](C)CCCCO[C@H]1CN(C)C(=O)Nc1ccccc1 ?
Xi reactivation: inactive

What do the screens show for `CC(/C=C1\SC(=S)N(NC(=O)c2ccc(C)cc2)C1=O)=C\c1ccccc1`?
ABHD5-PLIN5 inh: inactive; Rin1-Abl PPI inh: inactive; Rpn11 inh: inactive; NadD inh: 30

What do the screens show for `O=C(Cn1sc2ccccc2c1=O)NC12CC3CC(CC(C3)C1)C2`?
ABHD5-PLIN5 inh: 59; Rin1-Abl PPI inh: inactive; Rpn11 inh: inactive; NadD inh: inactive

How did O=C(C[C@H]1CC[C@@H]2NC[C@H](O)COC[C@H]2O1)NCCN1CCCC1 do in these assays?
Xi reactivation: inactive
